Measurements of several laboratories.
Protocols differ between the studies behind these lines.
KIT V559D/V654A: Mast/stem cell growth factor receptor Kit (KIT, Homo sapiens, UniProt P10721, V559D/V654A)
KIT D816H: Mast/stem cell growth factor receptor Kit (KIT, Homo sapiens, UniProt P10721, D816H)
KIT D816V: Mast/stem cell growth factor receptor Kit (KIT, Homo sapiens, UniProt P10721, D816V)

| SMILES | target | test | conditions | quantity | value |
| --- | --- | --- | --- | --- | --- |
| N[C@@H]1CCN(c2nccc(-c3cnn4ncccc34)n2)C1 | KIT V559D/V654A | binding | 1 µM | remaining binding | 100% |
| CCS(=O)(=O)c1cc2cc(C[C@](O)(CC(C)(C)c3ccc(F)cc3C(N)=O)C(F)(F)F)[nH]c2cn1 | KIT D816H | cell-free assay, competition with immobilised ligand | 1 µM | remaining binding | 98% |
| Cc1cc(NC(=O)c2cccc3cc(-c4cccc5[nH]nc(N)c45)ccc23)ccc1F | KIT D816V | enzyme activity, inhibitor | 0.1 µM | activity vs control | 107% |
| Nc1ncnc2occ(-c3ccc(NC(=O)Nc4cc(C(F)(F)F)ccc4F)cc3)c12 | Mast/stem cell growth factor receptor Kit (KIT, Homo sapiens, UniProt P10721, A829P) | cell-free assay, inhibitor | 20 µM | remaining signal | 3.7% |
| CC/C(=N\NC(=O)NCc1cccc(O)c1)c1ccc(O)c(C)c1O | Mast/stem cell growth factor receptor Kit (KIT, Homo sapiens, UniProt P10721, V560G) | enzyme activity, inhibitor | 0.1 µM | inhibition | 0.1% |
| CNC(=O)Nc1ccc2c(c1)CC[C@@]21OC(=O)N(CC(=O)N(Cc2ccc(F)cc2)[C@@H](C)C(F)(F)F)C1=O | KIT V559D/V654A | cell-free assay, competition with immobilised ligand | 1 µM | remaining binding | 90% |
| C[C@H]1CCN(c2nccc(-c3cnn4ncccc34)n2)C1 | KIT D816V | binding | 1 µM | remaining binding | 100% |
| Cc1noc([C@H]2C[C@@H](c3ccc(C(F)(F)F)cc3)CN(C(=O)N3CCS(=O)(=O)C3)C2)n1 | KIT D816V | cell-free assay, competition with immobilised ligand | 1 µM | remaining binding | 100% |
| Cc1ccc(C(=O)NCc2ccsc2)cc1C#Cc1cn(C(C)C)c2ncnc(N)c12 | KIT D816H | enzyme activity, inhibitor | 1 µM | activity vs control | 11% |
